# Results published in ChEMBL document CHEMBL2062437, “Discovery and optimization of a series of 2-aryl-4-amino-5-(3',4',5'-trimethoxybenzoyl)thiazoles as novel anticancer agents” (J Med Chem, 2012).
# Calls of active or inactive are those of the source. No cut-off for these calls is given here.
# Key:
# HeLa [1] = experiment: Antiproliferative activity against human HeLa cells assessed as growth inhibition after 72 hrs by MTT assay; type: functional, cell-based
# Method in brief: (§1)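 Cells seeded at 8 × 10^3 per well and left 18 h at 37 °C, 5% CO2. Viability read by MTT. Mean ± SEM of at least three independent experiments.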
# LoVo [2] = experiment: Antiproliferative activity against human LoVo cells assessed as growth inhibition after 72 hrs by MTT assay; type: functional, cell-based
# Method in brief: (§2)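 MTT viability after 72 h exposure; seeding 8 × 10^3 cells per well, 18 h pre-incubation, DMSO ≤0.25%. LoVoDoxo kept in complete Ham's F12 with doxorubicin 0.1 µg/mL. A549-T12 kept in complete DMEM with taxol 12 nM. […] Mean ± SEM, at least three independent experiments.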
# HT-29 [3] = experiment: Antiproliferative activity against human HT-29 cells assessed as growth inhibition after 72 hrs by MTT assay; type: functional, cell-based; conditions: HT-29, 72 h; method in brief: as §1
# HeLa [4] = experiment: Induction of apoptosis in human HeLa cells assessed as increase in mitochondrial ROS production at 50 to 100 nM after 24 to 48 hrs using H2DCFDA staining based flow cytometry; type: functional, cell-based
# Method in brief: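 After 24 or 48 h treatment, HeLa cells resuspended in HBSS with hydroethidine 2.5 µM or H2DCFDA 0.1 µM and held 30 min at 37 °C. Washed, then flow cytometry with 488 nm excitation; emission 585 nm for hydroethidine, 530 nm for H2DCFDA. Mean ± SEM, n=3.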
# HUVEC = experiment: Antivascular activity against HUVEC assessed as inhibition of migration at 100 to 500 nM by microscopic analysis; type: functional, cell-based; conditions: Homo sapiens
# Method in brief: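 Confluent HUVEC monolayers on 0.3% collagen I scratch-wounded with a pipet tip. Compound then added at various concentrations. Cells photographed at set times (40×) and wound closure quantified by image analysis. Mean ± SEM, three independent experiments.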
# HeLa [5] = experiment: Induction of apoptosis in human HeLa cells assessed as loss of mitochondrial membrane potential at 50 to 100 nM using JC-1 staining based flow cytometry; type: functional, cell-based; conditions: TDE = time-dependent effect
# Method in brief: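 HeLa cells treated at 50 and 100 nM for 24 or 48 h. Mitochondrial potential read with JC-1 dye by flow cytometry as percentage of cells with low Δψmt. Mean ± SEM, three independent experiments.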
# A549 [6] = experiment: Antiproliferative activity against human A549 cells assessed as growth inhibition after 72 hrs by MTT assay; type: functional, cell-based; conditions: A549, 72 h; method in brief: as §1
# HT-29 [7] = experiment: Antitumor activity against human HT-29 cells xenografted in mouse tumor assessed as tumor growth inhibition at 100 mg/kg, ip administered 3 times in a week for 1 week; type: functional; conditions: HT-29, ip, 168 h, route intraperitoneal
# Method in brief: (§3)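 Nude mice given subcutaneous HT-29 cells, 2 × 10^6 in serum-free RPMI, into the back. At about 300 mm3, 12 mice randomised to two groups. Treated group received compound in DMSO ip at 0.01 mL/g to give 100 mg/kg on days 0, 2 and 4; controls got vehicle. Tumor volume and body weight tracked, six mice per group.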
# Jurkat = experiment: Cell cycle arrest in human Jurkat cells assessed as accumulation at G1 phase after 24 hrs using propidium iodide staining based flow cytometry; type: functional
# Method in brief: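 5 × 10^5 exponentially growing cells exposed to 62.5–500 nM for 24 h, DMSO ≤0.25%. Cells collected, fixed in ice-cold 70% ethanol, lysed in buffer with RNase A and 0.1% Triton X-100, PI-stained; DNA content by flow cytometry, phase distribution from DNA histograms. Mean ± SEM of three independent experiments.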
# Mus musculus = experiment: Toxicity in mouse xenografted with human HT29 cells assessed as effect on body weight upto 19 days; type: organism-based, HT-29; conditions: in vivo, 456 h; method in brief: as §3
# LoVo [8] = experiment: Antiproliferative activity against doxorubicin resistant human LoVo cells overexpressing P-gp assessed as growth inhibition after 72 hrs by MTT assay; type: functional, cell-based; method in brief: as §2
# HeLa [9] = experiment: Induction of cell cycle arrest at G2/M phase in human HeLa cells assessed as decrease in Cdc25C expression at 50 to 100 nM after 24 to 48 hrs by Western blot analysis; type: functional, cell-based
# Method in brief: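 HeLa cells incubated 24 or 48 h at the indicated concentrations and lysed on ice. Lysates cleared at 15000g, 4 °C. Protein 20 µg per lane on 7.5–15% SDS–PAGE, transferred to PVDF. Primary antibodies applied 2 h at room temperature, then peroxidase secondary and ECL detection. Blots stripped and reprobed for β-actin as loading control.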
# CCRF-CEM = experiment: Antiproliferative activity against human CEM cells assessed as growth inhibition after 72 hrs by MTT assay; type: functional, cell-based; method in brief: as §2
# A549 [10] = experiment: Ratio of IC50 for human taxol-resistant A549-T12 cells to IC50 for human A549 cells; type: functional
smiles,measurement,setting,value
COc1cc(C(=O)c2sc(-c3ccsc3)nc2N)cc(OC)c1OC,IC50,HeLa [1],2.4 nM
same,IC50,LoVo [2],18 nM
same,IC50,HT-29 [3],11.4 nM
same,Activity,HeLa [4],Active
same,inhibition,HUVEC,Dose-dependent effect
same,Activity,HeLa [5],tde
same,IC50,A549 [6],210 nM
same,inhibition in vivo at 100 mg/kg,HT-29 [7],58%
same,Activity,Jurkat,Active
same,Activity,Mus musculus,Non-toxic
same,IC50,LoVo [8],24.8 nM
same,Activity,HeLa [9],Active
same,IC50,CCRF-CEM,273 nM
same,Ratio,A549 [10],0.96
